Assay outcomes deposited in PubChem by Broad Institute.
Only some compounds are listed: those with a hit (about 3.1% of all), similar ones and a draw of the others.
miR-122 sensor: miR-122 Renilla sensor signal increase in Huh7, primary screen, miR-122 inhibitor project, cell-based, single point, plate reader. Huh7 miR-122 Renilla luciferase sensor, 48 h; neutral wells = 0, positive control = 100. activation (reporter increase), % at 12.5 µM. hit rate 0.3% among 340,000;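 active = mean replicate activation score at least 90 and every replicate individually at or above 90; inconclusive = only one of the two criteria met; inactive = neither criterion met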;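 also: higher luciferase means less miR-122 activity so hits act as miR-122 inhibitors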
DENV2 CPE rescue: inhibitors of DENV2 cytopathic effect, primary screen, cell-based, plate reader, single concentration; DENV2-infected cells, cytopathic effect rescue; CPE inhibition, % at 9.99 µM; hit rate 1.7% among 350,000; AID 651640, 2012; in the data active = CPE inhibition above about 20%, passing the limit was not always enough; inconclusive = no clear call, values can overlap the other calls; tested in BHK-21 cells
E-sel inducer: E-selectin induction in HUVECs, primary screen, imaging, HUVEC, immunofluorescence imaging, single point; P16581; normalized: neutral wells 0, TNF-alpha wells 100; activation, % at 7.58 µM; hit rate 0.37% among 260,000; AID 686992, 2013;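 active = mean E-selectin-positive cell signal at least 10% of the positive control, reached in at least 60% of replicates, without over 20% cell loss; inconclusive = no rule given, readout overlaps actives, possibly toxicity-flagged; inactive = the rest, including those meeting only one limit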
Target sequence (P16581 whole entry, looked up): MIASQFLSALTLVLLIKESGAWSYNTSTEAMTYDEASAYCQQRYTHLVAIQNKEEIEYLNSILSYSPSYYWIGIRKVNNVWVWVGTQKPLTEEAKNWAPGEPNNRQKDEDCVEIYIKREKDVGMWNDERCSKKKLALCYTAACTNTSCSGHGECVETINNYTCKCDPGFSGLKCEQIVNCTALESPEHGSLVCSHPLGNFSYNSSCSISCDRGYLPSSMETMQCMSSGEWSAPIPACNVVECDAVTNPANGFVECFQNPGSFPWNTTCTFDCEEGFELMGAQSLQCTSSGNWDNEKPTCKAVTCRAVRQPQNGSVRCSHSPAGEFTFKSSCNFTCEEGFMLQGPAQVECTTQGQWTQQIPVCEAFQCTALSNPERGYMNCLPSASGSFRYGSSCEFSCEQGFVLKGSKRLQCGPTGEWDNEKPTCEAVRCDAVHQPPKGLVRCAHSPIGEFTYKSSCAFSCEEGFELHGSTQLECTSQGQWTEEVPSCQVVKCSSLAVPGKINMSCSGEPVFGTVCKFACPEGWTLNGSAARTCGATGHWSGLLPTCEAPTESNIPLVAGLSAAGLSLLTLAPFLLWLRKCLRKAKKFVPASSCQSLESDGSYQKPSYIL
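Read-out: % PE-positive cells | Test system: HUVEC | Doses: One compound dose added by pin transfer | Buffer or medium: EGM-2 over gelatin coat | Signal: Immunofluorescence imaging | Benchmarks: TNF-alpha, DMSO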
Ecoli rRNA inh: reduced GFP signal of wild-type E. coli, primary screen, bacterial rRNA inhibitor project, GFP/RFP fluorescence, OD600, single point; E. coli WT GFP vs humanized-ribosome RFP mutants, 24 h; hits give low values; DMSO median 0, no signal -100; GFP signal change (wild-type ribosome), % (concentration not given with the values); hit rate 1.6% among 350,000;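 active = significant combined selectivity score with lowered wild-type GFP, culture density cut under 30%, mutant RFP and density less affected; inactive = any of these conditions unmet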
Cneo AK release: Cryptococcus neoformans cell lysis inducers, primary screen, AK release luminescence, single concentration; C. neoformans lysis, adenylate kinase release luminescence, 4 h; normalised: neutral wells 0, clomiphene wells 100; lysis activity, % at 15 µM; hit rate 0.2% among 360,000; AID 651654, 2012;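 active = mean lysis activity across replicates of at least 80%, whatever share of replicates individually reach that level; inactive = mean lysis activity below 80%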
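Material: C. neoformans cells; Schedule: 4 h static compound exposure, 37 °C, read 1 h post-reagent; Measured by: adenylate kinase release luminescence; Read-out: signal increase indicating cell lysis; Controls: Clomiphene as positive lysis control.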
Hits are given with their value; n = inactive; u = inconclusive; x = no result given; [ ] = another dose, or the depositor's remark.

SMILES	miR-122 sensor	DENV2 CPE rescue	E-sel inducer	Ecoli rRNA inh	Cneo AK release
COc1ccccc1C(=O)OCc1c(-c2ccccc2)ncc2ccccc12	n	n	n	-25	n
Clc1ccc(/C=N/Nc2ccccn2)cc1	n	n	n	n	n
CC/C(=N\NC(=O)c1ccc2c(c1)OCO2)C12CC3CC(CC(C3)C1)C2	181.1	x	x	x	n
C[C@@H]1CN([C@@H](C)CO)C(=O)CCCn2nncc2CO[C@H]1CN(C)C(=O)Nc1ccccc1	n	30.8	n	n	n
O=C1c2ccccc2NC(c2ccc(-c3cccc([N+](=O)[O-])c3)o2)N1O (stereo not drawn)	x	x	n	-20.8	x
C[C@H]1CN([C@@H](C)CO)C(=O)c2c(c3ccccc3n2C)-c2ccccc2CO[C@@H]1CN(C)C(=O)c1cc(Cl)cc(Cl)c1	x	n	n	n	x
O=C(COc1ccc(-c2ccccc2)cc1)N1CCN(S(=O)(=O)Cc2ccccc2)CC1	99	x	x	x	n
O=C(C1CCOCC1)N1CC[C@@H]2[C@H]1c1cc(-c3cccc(F)c3)ccc1N[C@@H]2CO	n	87.9	n	n	n
COc1cc(C2c3sc(=O)[nH]c3SC3C4CCC(C4)C23)ccc1O (stereo not drawn)	n	n	x	-31.9	n
Cc1noc(C)c1S(=O)(=O)N(C)C[C@@H]1Oc2c(NC(=O)C3CC3)cccc2C(=O)N([C@@H](C)CO)C[C@@H]1C	n	n	n	n	n
O=C(O)c1ccc(N/N=C/c2ccc(-c3ccccc3)cc2)cc1	x	n	x	n	x
COc1cccc(C#Cc2ccc3c(c2)[C@@H]2[C@@H](CCN2S(=O)(=O)c2ccc(C)cc2)[C@H](CO)N3)c1	x	x	x	n	x
Cc1cccc(-c2ccc([C@@H]3[C@H]4CN(C(=O)c5ccc6c(c5)OCO6)CCCCN4[C@H]3CO)cc2)c1	n	n	n	n	86.1
CC(C)(C)CN1C(=O)C(=O)NC[C@@H]1CCCCN	x	136	n	n	n
C[C@@H]1CN([C@@H](C)CO)C(=O)c2cccc(NS(=O)(=O)c3cn(C)cn3)c2O[C@H]1CN(C)S(=O)(=O)c1cn(C)cn1	n	n	n	n	n
COc1cc(CNCc2ccccn2)ccc1OCc1c(Cl)cccc1Cl	n	x	x	-46	n
CCCCCCN1CCN(C2CN(Cc3ccc(C)cc3)S(=O)(=O)C2)CC1 (stereo not drawn)	n	n	x	n	n
C[C@@H](NC(=O)C[C@@H]1C=C[C@@H](NC(=O)C2CCOCC2)[C@@H](CO)O1)c1ccccc1	x	n	n	n	n
COc1ccc(C(=O)C2CCCN(C(=O)c3noc4c3CCCC4)C2)cc1F (stereo not drawn)	n	n	x	-25.3	n
COc1ccc(NC(=O)Nc2ccc3c(c2)C(=O)N([C@@H](C)CO)C[C@H](C)[C@@H](CN(C)C(=O)C2CCCCC2)OCCCC[C@H](C)O3)cc1	n	39	n	n	n
O=C(C[C@@H]1C=C[C@H](NC(=O)Cc2cccnc2)[C@H](CO)O1)Nc1ccc(-c2ccccc2)cc1	x	n	n	n	x
CCCCN1CCC(CN2C(=O)C(=O)NC[C@@H]2Cc2ccccc2)CC1	x	n	n	n	n
COc1ccc(N2CCN(C(=O)c3ccc(SC)cc3OC)CC2)cc1	x	n	x	n	x
CO[C@H]1CN(C)C(=O)c2cc(NC(=O)c3ccno3)ccc2OC[C@H](C)N(S(C)(=O)=O)C[C@H]1C	x	n	n	n	n
COCC(=O)Nc1ccc2c(c1)C(=O)N(C)[C@@H]1CC[C@@H](CC(=O)NCCc3ccccc3)O[C@H]1CO2	n	n	n	n	n
SMILES	miR-122 sensor	DENV2 CPE rescue	E-sel inducer	Ecoli rRNA inh	Cneo AK release
CCn1cc(C(=O)O)c(=O)c2cc(F)c(N3CCN(C(=S)NC(=O)c4ccc(F)cc4)CC3)cc21	n	n	n	n	n
C[C@H](CO)N1C[C@H](C)[C@@H](CN(C)C(=O)Nc2ccc(F)cc2)Oc2ccc(NC(=O)CCCCCC(=O)Nc3ccccc3N)cc2C1=O	x	n	n	n	x
CCN1CCN(c2ccc(S(=O)(=O)N3CCCCC3)cc2NC(=O)/C=C/c2cccc(OC)c2OC)CC1	x	n	n	-20	n
CC(C)NC(=S)NNc1ncnc2sc3c(c12)CC(C)(C)OC3	n	n	n	n	n
COc1ccc(C#Cc2ccc3c(c2)O[C@@H](CN(C)C(=O)Nc2cccc(OC)c2)[C@@H](C)CN([C@H](C)CO)S3(=O)=O)cc1	n	n	n	n	n
COc1ccc(CN(C)C[C@H]2Oc3ccc(NC(=O)c4ccncc4)cc3C(=O)N([C@H](C)CO)C[C@@H]2C)cc1	n	n	47	n	n
Cc1oc2ccc(O)cc2c1C(=O)c1ccccc1	n	n	x	n	n
C/C(=N\NC(N)=O)c1cccc(Cl)c1	x	38	x	n	x
CC(C)NC(=O)N(C)C[C@@H]1Oc2ccc(NS(C)(=O)=O)cc2C(=O)N(C)C[C@@H]1C	x	x	x	n	x
C[C@@H]1CN([C@H](C)CO)C(=O)c2cccc(NS(=O)(=O)c3cn(C)cn3)c2O[C@@H]1CN(C)Cc1ccc(Cl)c(Cl)c1	n	n	67	n	n
C[C@@H]1CN([C@@H](C)CO)C(=O)c2cccc(NC(=O)Nc3ccc(F)cc3)c2O[C@H]1CN(C)CC1CCCCC1	n	n	58.0	n	n
C[C@@H]1CN([C@@H](C)CO)C(=O)Cc2cc(NS(=O)(=O)c3ccc(F)cc3)ccc2O[C@@H]1CN(C)C(=O)Nc1ccc2c(c1)OCO2	n	x	n	n	x
Cc1ccc(N(C)C)cc1	x	22	x	n	x
C[C@@H]1CN([C@@H](C)CO)C(=O)c2cc(NS(=O)(=O)c3ccc(Cl)cc3)ccc2O[C@@H]1CN(C)Cc1ccc(C(F)(F)F)cc1	n	x	n	n	x
CCn1nc(C(=O)OCC(=O)N(CCC#N)c2ccccc2)c2ccccc2c1=O	n	75	x	n	n
Cc1[nH]c(=S)[nH]c(=O)c1Cc1c(O)ccc2ccccc12	134.3	n	n	n	x
C[C@H](CO)N1C[C@H](C)[C@@H](CN(C)Cc2ccc(Oc3ccccc3)cc2)Oc2c(NC(=O)C3CCOCC3)cccc2C1=O	100[16.7 µM]	x	n	n	n
c1ccc(Cn2cc(CSc3ccccc3)nn2)cc1	n	n	n	-32.5	n
C[C@H]1CN([C@@H](C)CO)C(=O)c2cccc(NC(=O)C3CC3)c2O[C@@H]1CN(C)C(=O)Nc1ccc2c(c1)OCO2	n	n	n	n	n
COc1ccc2c3c(n(C)c2c1)[C@H](CO)N(Cc1ccc2c(c1)OCO2)CC31CCN(C(=O)c2ccc3c(c2)OCO3)CC1	x	n	n	n	x
CCOc1ccc(/C=N/Nc2ccccn2)cc1	x	n	30.9	n	x
NC(=O)C1(C(N)=O)OC1c1ccccc1 (stereo not drawn)	x	n	n	n	x
COc1cccc(C(=O)Oc2cc3c4c(c2)C(C)=CC(C)(C)N4C(=O)C3=O)c1	x	n	x	-20.3	n
N#C[C@@H]1[C@@H](c2ccc(C#Cc3cccnc3)cc2)[C@@H](CO)N1C(=O)NC1CCCC1	x	x	x	n	x
CN(Cc1ccccc1)C(=O)c1ccc(NC(=O)Cc2cccc(NC(=O)C3CCCN(C(=O)CCc4ccccc4)C3)c2)cc1 (stereo not drawn)	x	n	n	n	n
O=C(C[C@H]1CC[C@H]2[C@@H](COC[C@@H](O)CN2Cc2ccc(Oc3ccccc3)cc2)O1)Nc1nccs1	n	n	n	n	n
C[C@H]1CN([C@@H](C)CO)C(=O)CCCn2cc(nn2)CO[C@@H]1CN(C)Cc1ccc(C(=O)O)cc1	x	n	n	n	x
